ChEMBL document CHEMBL4359814, “A Potent Isoprenylcysteine Carboxylmethyltransferase (ICMT) Inhibitor Improves Survival in Ras-Driven Acute Myeloid Leukemia” (J Med Chem, 2019)
The source made the active and inactive calls. The calls are words filed in the database; no cut-off is given here.

What was measured:
[1] = target: Protein-S-isoprenylcysteine O-methyltransferase (Homo sapiens) (UniProt O60725); experiment: Inhibition of recombinant human ICMT expressed in Sf9 insect cell membranes at 50 uM using biotin-farnesyl-L-cysteine as substrate preincubated for 15 mins followed by substrate addition and measured after 30 mins by scintillation counting analysis relative to control
Protein-S-isoprenylcysteine O-methyltransferase (Homo sapiens), sequence (O60725 whole entry, the tested form may be a part): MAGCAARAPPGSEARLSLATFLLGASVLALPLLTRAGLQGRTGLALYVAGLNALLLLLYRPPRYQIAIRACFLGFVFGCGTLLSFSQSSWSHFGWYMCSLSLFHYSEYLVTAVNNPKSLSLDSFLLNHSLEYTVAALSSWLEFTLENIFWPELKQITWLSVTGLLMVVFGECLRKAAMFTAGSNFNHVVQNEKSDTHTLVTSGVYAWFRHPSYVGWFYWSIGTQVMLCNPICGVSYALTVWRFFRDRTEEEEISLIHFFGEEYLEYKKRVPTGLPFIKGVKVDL

[2] = target: T1, Protein farnesyltransferase (Homo sapiens) (UniProt P49354+P49356); experiment: Inhibition of FTase in human PC3 cells assessed as reduction in HDJ2 farnesylation at 10 uM measured after 24 hrs by Western blot analysis; type: cell-based
[3] = species: Homo sapiens; experiment: Inhibition of GGTase in human PC3 cells assessed as reduction in Rap1A geranylgeranylation at 10 uM measured after 24 hrs by Western blot analysis; type: cell-based
[4] = Permeability of the compound; type: ADME
In short: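 Parallel artificial membrane assay, expressed as percentage of compound passing through the membrane. Mean±SEM of at least two independent experiments in duplicate.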

[5] = target: Albumin (Homo sapiens, UniProt P02768); experiment: Binding affinity to human serum albumin; type: ADME; settings: for fraction unbound: human, human serum albumin, read-out: PB (converted)
Albumin, sequence (P02768 whole entry, the tested form may be a part): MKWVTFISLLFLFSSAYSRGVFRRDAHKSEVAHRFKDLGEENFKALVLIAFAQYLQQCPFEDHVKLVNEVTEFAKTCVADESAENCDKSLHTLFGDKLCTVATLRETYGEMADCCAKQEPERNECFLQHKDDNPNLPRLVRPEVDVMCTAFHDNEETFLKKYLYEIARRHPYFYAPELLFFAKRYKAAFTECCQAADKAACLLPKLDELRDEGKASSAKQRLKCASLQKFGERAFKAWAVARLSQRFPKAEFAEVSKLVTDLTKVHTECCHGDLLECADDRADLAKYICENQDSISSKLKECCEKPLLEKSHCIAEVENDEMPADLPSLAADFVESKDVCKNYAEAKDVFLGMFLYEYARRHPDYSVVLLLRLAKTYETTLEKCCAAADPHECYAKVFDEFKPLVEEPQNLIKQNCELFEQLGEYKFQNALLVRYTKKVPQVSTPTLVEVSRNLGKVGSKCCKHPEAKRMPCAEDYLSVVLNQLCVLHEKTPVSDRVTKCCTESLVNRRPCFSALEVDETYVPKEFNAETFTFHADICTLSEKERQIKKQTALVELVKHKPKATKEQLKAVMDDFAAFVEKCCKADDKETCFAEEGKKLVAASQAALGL

[6] = target: Tyrosine-protein kinase Fyn (Homo sapiens) (UniProt P06241); experiment: Effect on GFP-fused Fyn (unknown origin) transfected in human AD293 cells assessed as induction of Fyn mislocalization at 5 uM by laser confocal microscopic analysis; type: cell-based
Tyrosine-protein kinase Fyn (Homo sapiens), sequence (P06241 2-537 limits assumed): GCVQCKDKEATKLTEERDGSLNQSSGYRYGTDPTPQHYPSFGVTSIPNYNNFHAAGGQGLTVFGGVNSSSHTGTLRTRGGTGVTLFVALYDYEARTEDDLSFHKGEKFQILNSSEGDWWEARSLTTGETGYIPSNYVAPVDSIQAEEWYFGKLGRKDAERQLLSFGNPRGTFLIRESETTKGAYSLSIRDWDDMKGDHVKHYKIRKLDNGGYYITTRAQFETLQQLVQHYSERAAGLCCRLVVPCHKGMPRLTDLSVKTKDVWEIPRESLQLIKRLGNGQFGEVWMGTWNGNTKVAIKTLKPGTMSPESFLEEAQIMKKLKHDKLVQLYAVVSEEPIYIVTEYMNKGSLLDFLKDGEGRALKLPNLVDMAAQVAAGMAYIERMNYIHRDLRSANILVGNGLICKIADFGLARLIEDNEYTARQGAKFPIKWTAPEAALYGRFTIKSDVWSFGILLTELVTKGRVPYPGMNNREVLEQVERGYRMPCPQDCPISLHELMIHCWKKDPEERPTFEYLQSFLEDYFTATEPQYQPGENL

[7] = […] at 25 mg/kg, ip measured up to 6 hrs by LC-MS/MS analysis; type: ADME, organism-based; settings: NSG, mouse, plasma
[8] = Drug level in NSG mouse plasma at 25 mg/kg, ip measured after 1 hr by LC-MS/MS analysis; type: ADME, organism-based
In short: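 8-week female mice received a single 25 mg/kg ip dose. Blood was taken by cardiac puncture at set time points (n=3 per point), clotted 30 min at rt and centrifuged. Serum was extracted with cold acetonitrile, filtered, and analysed by LC-MS/MS on a C18 column using positive ESI and MRM transition 423.50 > 289.05.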

[9] = Drug level in NSG mouse plasma xenografted with human HL60 cells at 25 mg/kg, ip administered 5 days a week followed by 2 days interval for 15 days measured 2 hrs post-last dose by LC-MS/MS analysis; type: ADME, organism-based
[10] = target: T2, CAAX prenyl protease 2 (Homo sapiens, UniProt Q9Y256); experiment: Inhibition of Rce1 in human PC3 cells at 10 uM using KSKTKC(f)VI as substrate measured after 24 hrs by LC-MS/MS analysis; type: cell-based
T2 sequence (Q9Y256 whole entry): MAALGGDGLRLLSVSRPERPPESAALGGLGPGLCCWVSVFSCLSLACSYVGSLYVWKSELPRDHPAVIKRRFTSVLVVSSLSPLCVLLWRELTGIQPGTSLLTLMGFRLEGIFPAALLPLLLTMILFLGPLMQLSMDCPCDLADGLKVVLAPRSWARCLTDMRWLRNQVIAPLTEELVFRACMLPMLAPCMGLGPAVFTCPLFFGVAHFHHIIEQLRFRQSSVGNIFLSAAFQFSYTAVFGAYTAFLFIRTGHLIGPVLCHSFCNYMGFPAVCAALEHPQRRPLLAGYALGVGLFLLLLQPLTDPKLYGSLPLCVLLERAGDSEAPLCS
In short: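 PC-3 cells were incubated ±10 μM compound for 24 h and homogenised in 100 mM HEPES pH 7.5, 5 mM MgCl2, 0.5% NP-40. Homogenate, 0.2 mg, was reacted with 250 μM KSKTKC(f)VI for 60 min at 37 °C. Reactions were stopped with ice-cold acetonitrile, and the M+2/2 ion was followed by HPLC-MS/MS.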

[11] = target: Protein-S-isoprenylcysteine O-methyltransferase (Homo sapiens) (UniProt O60725); experiment: Inhibition of ICMT in human PC3 cells assessed as induction of mislocalization of endogenous Ras at 5 uM preincubated for 48 hrs followed by compound washout and subsequent compound addition measured after 72 hrs by Hoechst 33258 staining-based confocal microscopic analysis; type: cell-based
In short: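 PC3 cells were seeded at 2×10^4 on poly-D-lysine coverslips for 24 h in RPMI with 10% FBS. They were treated with compound or DMSO for 120 h, with medium and compound renewed at 48 h. Cells were fixed in 4% PFA, permeabilised with Triton X-100, and stained with anti-Ras and a fluorescent secondary, with Hoechst for nuclei. Imaging used a 60X confocal objective, and membrane Ras signal was quantified.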

[12] = system: PC-3; experiment: Induction of autophagy in human PC3 cells assessed as increase in LC3 expression at 25 uM measured after 24 hrs by Western blot analysis; type: functional, cell-based
[13] = system: PC-3; experiment: Induction of apoptosis in human PC3 cells assessed as increase in cleaved PARP expression at 25 uM measured after 24 hrs by Western blot analysis; type: functional, cell-based
[14] = system: PC-3; experiment: Induction of apoptosis in human PC3 cells assessed as increase in caspase 3 activity at 25 uM; type: functional, cell-based
[15] = target: Protein-S-isoprenylcysteine O-methyltransferase (Homo sapiens) (UniProt O60725); experiment: Inhibition of ICMT in human AD293 cells transfected GFP-fused H-Ras assessed as induction of H-Ras mislocalization at 5 uM by laser scanning confocal microscopic analysis; type: cell-based
In short: (§1)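 AD-293 cells were transiently transfected with GFP fusion plasmids of H-Ras, K-Ras4A, K-Ras4B or N-Ras. They were treated overnight with 5 μM compound or DMSO, then imaged live by laser scanning confocal microscopy. Three independent transfections were performed in triplicate.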

[16] = target: Protein-S-isoprenylcysteine O-methyltransferase (Homo sapiens) (UniProt O60725); experiment: Inhibition of ICMT in human AD293 cells transfected GFP-fused N-Ras assessed as induction of N-Ras mislocalization at 5 uM by laser scanning confocal microscopic analysis; type: cell-based; in short: as §1
[17] = target: Protein-S-isoprenylcysteine O-methyltransferase (Homo sapiens) (UniProt O60725); experiment: Inhibition of ICMT in human AD293 cells transfected GFP-fused K-Ras4A assessed as induction of K-Ras4A mislocalization at 5 uM by laser scanning confocal microscopic analysis; type: cell-based; in short: as §1
[18] = target: Protein-S-isoprenylcysteine O-methyltransferase (Homo sapiens) (UniProt O60725); experiment: Inhibition of ICMT in human AD293 cells transfected GFP-fused K-Ras4B assessed as induction of K-Ras4B mislocalization at 5 uM by laser scanning confocal microscopic analysis; type: cell-based; in short: as §1
[19] = system: MIA PaCa-2; experiment: Induction of apoptosis in human MIAPaCa2 cells assessed as increase in sub-G0/G1 population at 50 uM measured after 24 hrs by propidium iodide staining based flow cytometry; type: functional, cell-based
[20] = system: HuP-T4; experiment: Induction of apoptosis in human HUPT4 cells assessed as increase in sub-G0/G1 population at 50 uM measured after 24 hrs by propidium iodide staining based flow cytometry; type: functional, cell-based
[21] = system: PANC-1; experiment: Induction of apoptosis in human PANC1 cells assessed as increase in sub-G0/G1 population at 50 uM measured after 24 hrs by propidium iodide staining based flow cytometry; type: functional, cell-based
[22] = system: PK9; experiment: Induction of apoptosis in human PK9 cells assessed as increase in sub-G0/G1 population at 50 uM measured after 24 hrs by propidium iodide staining based flow cytometry; type: functional, cell-based
[23] = system: Capan-2; experiment: Induction of apoptosis in human Capan2 cells assessed as increase in sub-G0/G1 population at 50 uM measured after 24 hrs by propidium iodide staining based flow cytometry; type: functional, cell-based
[24] = species: Homo sapiens; experiment: Inhibition of GGTase in human PC3 cells assessed as reduction in Rap1A geranylgeranylation at 1 uM measured after 24 hrs by Western blot analysis; type: cell-based
[25] = target: T1, Protein farnesyltransferase (Homo sapiens); settings: 1 uM

CCOCCOCCN(CCC(=O)Nc1ccccc1)CCC(=O)Nc1ccccc1
inhibition [1]: 15%

COC(=O)[C@H](CC(C)C)NC(=O)c1ccc(NC[C@@H](N)CS)cc1-c1cccc2ccccc12
inhibition [2]: inactive | inhibition [3]: Active

CCCCCCCCN(CCC(=O)Nc1ccccc1)CCS(=O)(=O)N(C)c1ccccc1
inhibition [1]: 10%

CCCCCCCCN(CCC(=O)Nc1ccccc1)CCC(=O)Nc1ccccc1
permeability [4]: 68% | Kd [5]: 28 µM | fraction unbound [5]: 0.046 | Activity [6]: inactive | concentration at 6 h [7]: 480 nM | concentration at 1 h [8]: 1700 nM | concentration at 2 h [9]: 736 nM | inhibition [2]: inactive | inhibition (INH) [10]: Not Active

CCCCCCCCN(CCS(=O)(=O)Nc1ccccc1)CCS(=O)(=O)Nc1ccccc1
inhibition [1]: 34%

CCCCCCCCN(CCC(=O)Nc1ccccc1)CCC(=O)NC1CCCCC1
permeability [4]: 50% | Kd [5]: 3 µM | fraction unbound [5]: 0.005

CCCCCCCCN(CCC(=O)Nc1ccccc1)CCS(=O)(=O)Nc1ccccc1
inhibition [1]: 22%

CCCCCCCCN(CCS(=O)(=O)N(C)c1ccccc1)CCS(=O)(=O)N(C)c1ccccc1
inhibition [1]: 12%

CCCCCCCCn1cc(CC(N)=O)c2cc(-c3cccc(C)c3)ccc21
inhibition [11]: Active | Activity [12]: Active | Activity [13]: Active | Activity [14]: Active | inhibition [15]: Active | inhibition [16]: Active | inhibition [17]: Active | inhibition [18]: Active | Activity [6]: inactive | Activity [19]: Active | Activity [20]: Active | Activity [21]: Active | Activity [22]: Active | Activity [23]: Active

CCCCCCCCN(CCC(=O)Nc1ccccc1)CCC(=O)Nc1ccc(F)cc1
permeability [4]: 54% | Kd [5]: 7.8 µM | fraction unbound [5]: 0.013

NC(=O)N1CCC(CC(=O)N2CCC([C@H]3c4ncc(Br)cc4CCc4cc(Cl)cc(Br)c43)CC2)CC1
inhibition [24]: inactive | inhibition [25]: Active
